Compound activity: PubChem BioAssay, several laboratories
CTSL1 counter – Fasciola hepatica cathepsin L1 inhibitors, primary screen, counter-screen for PFM18AAP inhibitor project, biochemical, QFRET, fluorogenic peptide substrate; AID 1906, 2009; recombinant F. hepatica cathepsin L1, Z-Leu-Arg-MCA fluorescence; 300,000 compounds, 0.49% hits; inhibition, % at 5.96 µM;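 active means inhibition above the mean of all tested compounds plus 3 SD, set per screening campaign, cut at about 17% in these data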;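 further: 0% = plate median of test compound wells and 100% = 1 µM Z-Phe-Ala-diazomethylketone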
UPR CHOP act – activators of apoptotic CHOP UPR arm, primary screen, cell-based, CHO-CHOP luciferase reporter, luminescence, uHTS | activation, % at 10 µM | AID 449763, 2010 | 330,000 compounds, 0.34% hits | UPR activation; percent of tunicamycin response over DMSO baseline;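 active means at 10 µM dose, activation of 40% or more, normalized to positive control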;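 further: 100% = tunicamycin at 10 µg/mL and 0% = DMSO alone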
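Dosing – one dose, 10 µM in 0.5% DMSO · System – CHO-CHOP cells, stable luciferase reporter of PERK-eIF2a-CHOP signalling · Input – 500 cells/well · Control set – tunicamycin 10 µg/mL final as positive, DMSO-only wells as negative · Timing – 6 h compound treatment, 37 °C · Measure – % activation vs tunicamycin · Technique – luminescence read with Steady-Glo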
XBP1 UPR activ – activators of adaptive XBP1 UPR arm, primary screen, cell-based, CHO-XBP1 luciferase reporter, luminescence, uHTS | activation, % at 20 µM | 330,000 compounds, 0.33% hits | AID 463104, 2010 | IRE1-XBP1 UPR activation; percent of tunicamycin response, DMSO as zero;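 active means versus positive control, 20 µM dose yields 30% or more activation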;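 further: 100% = tunicamycin at 10 µg/mL and 0% = DMSO only wells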
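Test system: CHO-XBP1 luciferase reporter cells | Buffer or medium: Serum-containing F12 medium, 10% FBS | Schedule: 6 h compound exposure at 37 °C, 5% CO2 | Detection: Steady-Glo luciferase glow luminescence, 10 min after reagent addition | Read-out basis: Activation, % of tunicamycin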
UCH37 DUB inh – inhibitors of human UCH37 deubiquitinase, primary screen, biochemical, Ub-AMC cleavage, fluorescence; 330,000 compounds, 0.33% hits; purified proteasome/UCH37; inhibition, % (test concentration not listed); AID 588478, 2011;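 active means mean inhibition over replicate wells above about 20%, limit read from the data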;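 further: 0% = compound-free wells with enzyme and 100% = wells lacking proteasome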
Target sequence (Q9Y5K5 whole entry, looked up): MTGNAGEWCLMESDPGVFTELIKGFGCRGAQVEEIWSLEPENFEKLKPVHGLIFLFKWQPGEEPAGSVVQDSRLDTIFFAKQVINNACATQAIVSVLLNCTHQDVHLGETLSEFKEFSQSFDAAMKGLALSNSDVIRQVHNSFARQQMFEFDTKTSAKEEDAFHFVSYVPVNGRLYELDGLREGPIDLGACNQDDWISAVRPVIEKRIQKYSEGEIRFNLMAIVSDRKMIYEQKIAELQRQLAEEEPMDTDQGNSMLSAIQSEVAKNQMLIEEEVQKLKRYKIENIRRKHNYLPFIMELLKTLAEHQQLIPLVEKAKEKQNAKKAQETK
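Material: human UCH37 enzyme supplied as purified proteasome complex / Amount: 0.15 nM proteasome as dispensed / Buffer or medium: pH 7.4 Tris-HCl (50 mM) with ovalbumin, ATP-MgCl2, DTT / Times: preincubation 30 min, reaction 25 min, room temperature / Technique: AMC fluorescence from Ub-AMC cleavage, excitation 355 nm, emission 460 nm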
CHOP inh – inhibitors of CHOP promoter induction, primary screen, cell-based, unfolded protein response, luciferase reporter. inhibition, % at 10 µM. 220,000 compounds, 3.8% hits. CHO-K1 CHOP-promoter luciferase, tunicamycin-induced, 15-18 h;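 active means compounds that reduced the stress-induced luciferase reporter signal by more than about 70% of percent inhibition, limit read from the data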;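 further: 0% = tunicamycin plus vehicle and 100% = wells without tunicamycin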
Starred values were filed as active, the others as inactive; . = not tested or not shown. Shown is part of a subset that was picked to be rich in hits.

SMILES | CTSL1 counter | UPR CHOP act | XBP1 UPR activ | UCH37 DUB inh | CHOP inh
O=C(NCc1ccc2c(c1)OCO2)c1ccc(Br)cc1 | -2 | 1 | -2 | 2 | .
CCc1ccc(OCC(=O)N/N=C(\C)c2ccc(OC(F)F)cc2)cc1 | 2 | 2 | -3 | . | 78*
C/C(C=NNC(=O)CN1CCN(Cc2ccc(Cl)cc2)CC1)=C\c1ccco1 | . | . | . | 8 | .
CC(C)C1N(S(=O)(=O)c2ccccc2)CCN1S(=O)(=O)c1ccccc1 | -4 | -4 | -1 | 1 | 76*
CC(=O)c1ccc(NC(=O)COC(=O)c2c3c(nc4ccccc24)/C(=C\c2cccs2)CCC3)cc1 | 3 | 5 | -4 | -70 | 77*
Cc1ccc(C=NNC(=O)c2cc(C3CC3)nc3ccccc23)o1 | . | . | . | 5 | .
CCOC(=O)/C(=C/C=C1\Sc2cc(OCC)c(OCC)cc2N1CC)C(C)=O | 3 | -1 | -1 | 7 | -1
CCOC(=O)c1c(N=Cc2ccc(OC)cc2O)sc2c1CCN(C)C2 | . | . | . | 3 | .
Cc1cccc(N(CC(=O)NC(C)(C)C)C(=O)CCC(=O)Nc2ccccn2)c1 | 18* | -1 | -6 | 6 | .
O=C(Nc1ccc(Cl)cc1)Nc1cc([N+](=O)[O-])ccc1F | 2 | 2 | 5 | 4 | 71*
Cc1cc(Cl)ccc1Oc1ccc(C(N)=O)cc1[N+](=O)[O-] | 2 | 1 | 0 | 0 | 81*
FC(F)(F)c1ccc(NC(=S)NC2CCCCC2)cc1 | 5 | 8 | 2 | 3 | 88*
O=C(CNC(=O)c1cccc(F)c1)OCC(=O)N1CCCc2ccccc21 | 20* | 2 | 2 | 2 | 35
C=CCOc1ccccc1C=NNC(=O)Cc1ccccc1 | . | . | . | 2 | .
O=C(NC(NC(=S)Nc1ccccc1Cl)C(Cl)(Cl)Cl)c1cccc(Cl)c1 (stereo not drawn) | -2 | 26 | -2 | -2 | 87*
CCCOC(=O)/C(=C\C=C\c1ccco1)NC(=O)c1ccccc1 | 26* | 6 | 1 | 2 | -31
CCOC(=O)c1sc(NC(=O)CCCCCN2C(=O)c3cccc4cccc(c34)C2=O)nc1C | . | . | . | -8 | 72*
CN1CCN(CCP(=O)(c2ccccc2)c2ccccc2)CC1 | 2 | -3 | -3 | 2 | 73*
CCOc1ccc(NC(=O)CCSc2nc3c(c(CC)c2C#N)C(=O)CC(C)(C)C3)cc1 | 11 | -4 | -3 | -3 | 54
COc1ccc(C=Nc2oc(C)c(C)c2C#N)c(OC)c1 | . | . | . | 0 | .
O=C(CCl)Nc1cccc(Oc2cnccn2)c1 | 56* | 3 | -6 | 3 | .
Cc1ccc(S(=O)(=O)c2nc(Nc3nccs3)sc2Cl)cc1 | 1 | -3 | -4 | -1 | 72*
COC(=O)c1cc(OC)c(OC)cc1NC(=O)c1cccc(C)c1 | 3 | -2 | -3 | -230 | 70*
S=C(NN=Cc1ccc2ncccc2c1)Nc1cccnc1 | . | . | . | 4 | .
COc1cc([N+](=O)[O-])cc(C=NNC(=O)C(C)Nc2ccccc2C)c1O (stereo not drawn) | . | . | . | 20* | .
SMILES | CTSL1 counter | UPR CHOP act | XBP1 UPR activ | UCH37 DUB inh | CHOP inh
CC(C)C[C@H](NC(=O)OC(C)(C)C)C(=O)N[C@@H](CO)[C@H](O)[C@@H]1C[C@@H]1C(=O)N1CCCC1 | 45* | 0 | 2 | 0 | .
CCc1ccc(N(C(=O)c2snc(C(N)=O)c2N)C(C(=O)NCCC(C)C)c2c[nH]c3ccccc23)cc1 (stereo not drawn) | 1 | 10 | -3 | -16 | 86*
CC(=O)Nc1ccc(NC(=O)Cc2ccc(-c3ccccc3)cc2)cc1 | -1 | 0 | -2 | 3 | .
COc1ccc(S(=O)(=O)N2CCCCC2)cc1NC(=O)CCc1nc2ccccc2c(=O)[nH]1 | 28* | -1 | -2 | 1 | .
C=CCOC(=O)C1=C(C)NC(SCC(=O)N(CC)CC)=C(C#N)C1c1ccco1 (stereo not drawn) | 2 | -3 | 1 | -1 | .
COc1cc2c(cc1OC)C(c1cccc(Br)c1)CC(=O)N2 (stereo not drawn) | . | -1 | -1 | 4 | .
